From PubChem BioAssay
TAAR1 antagonist = antagonists of human TAAR1. 360,000 compounds, 1.5% hits. AID 624466. CHO RD-HGA16 TAAR1, Fluo-8 calcium fluorescence, antagonist. inhibition, % at 3 µM;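 active = inhibition above a per-plate cutoff, the mean inhibition of test compounds on that plate plus 3 SD, cut at about 49% in these data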;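 also: 0% = DMSO plus EC80 beta-PEA response and 100% = DMSO alone without agonist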
Target sequence (Q96RJ0 whole entry, looked up): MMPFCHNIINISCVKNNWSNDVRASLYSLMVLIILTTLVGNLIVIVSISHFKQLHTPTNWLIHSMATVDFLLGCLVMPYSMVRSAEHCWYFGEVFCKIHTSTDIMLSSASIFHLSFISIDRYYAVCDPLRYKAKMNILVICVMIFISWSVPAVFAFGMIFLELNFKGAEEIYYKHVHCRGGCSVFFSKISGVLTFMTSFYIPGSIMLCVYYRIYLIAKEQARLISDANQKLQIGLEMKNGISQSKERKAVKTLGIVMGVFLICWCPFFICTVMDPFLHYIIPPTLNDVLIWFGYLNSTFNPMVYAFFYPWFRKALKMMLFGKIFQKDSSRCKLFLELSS
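Assay system: CHO-derived RD-HGA16 cells stably expressing human TAAR1 plus Gα16. Timing: 140 s kinetic read after compound, 140 s after agonist. Technique: kinetic Fluo-8 calcium fluorescence measurement. Measure: % inhibition of agonist calcium response.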
Rce1 inhib = blocks yeast Ras-converting enzyme; 290,000 compounds, 0.27% hits; yeast membranes, quenched prenylated peptide cleavage fluorescence; calls only; Q03530;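 active = fall in fluorescence gain of 50% or more versus controls, with final raw signal at or below 3038400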;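 also: plate controls were neutral control wells for no effect and wells lacking membranes for full effect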
Target sequence (Q03530 whole entry, looked up): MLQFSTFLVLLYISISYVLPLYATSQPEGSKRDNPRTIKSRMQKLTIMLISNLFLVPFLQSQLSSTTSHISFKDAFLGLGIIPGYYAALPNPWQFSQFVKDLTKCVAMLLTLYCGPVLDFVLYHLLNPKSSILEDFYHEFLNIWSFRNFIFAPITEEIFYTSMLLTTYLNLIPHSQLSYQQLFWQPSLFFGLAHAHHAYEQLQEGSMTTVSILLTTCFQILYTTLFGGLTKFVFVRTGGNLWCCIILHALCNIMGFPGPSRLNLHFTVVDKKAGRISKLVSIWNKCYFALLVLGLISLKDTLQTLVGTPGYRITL
VLA-4 inh = inhibition in a human VLA-4 binding assay; VLA-4 expressing cells, ligand binding flow cytometry; inhibition, % (about 7 µM as worked out from the volumes in the protocol); 330,000 compounds, 0.2% hits; in the data active = inhibition above about 50%
Platelet DG rel = platelet dense granule release activity; AID 1663; human platelet-rich plasma, SFLLRN dense granule ATP release, luminescence; inhibition, %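 (compounds screened at 7.5 µM in platelet-rich plasma)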; 300,000 compounds, 0.22% hits;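 active = mean replicate score, as percent of positive control, at or above 50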
TAAR1 ag = human TAAR1 agonism. activation, % at 3 µM. CHO RD-HGA16 TAAR1, Fluo-8 calcium fluorescence; vehicle wells 0%, saturating PEA agonist 100%. 360,000 compounds, 0.99% hits;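 active = activation above the mean activation of all test compounds in the run plus 3 SD, cut at about 38% in these data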
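test system = CHO RD-HGA16 cells carrying human TAAR1 plus Gα16 | schedule = 17-24 h seeding, 75 min 37 °C dye, 30 min RT | compound dosing = 3 µM single concentration | control set = DMSO and PEA EC100 | replicates = n 1 | signal = Fluo-8 fluorescence, 5 s baseline then 140 s kinetic read | measure = percent activation vs PEA EC100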
TAAR1 ag conf = human TAAR1 agonism, confirmed. AID 651783. 2,400 compounds, 82% hits. shares compounds with TAAR1 ag. CHO RD-HGA16 TAAR1, Fluo-8 calcium fluorescence; scaled: DMSO 0%, maximal phenethylamine 100%. activation, % at 3 µM;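 active = activation above a cutoff set at the run's mean compound activation plus 3 SD, cut at about 39% in these data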
Ga16 nonsel ag = counter-screen for TAAR1 agonists: nonselective agonists in parental cells; AID 651787; CHO-Ga16 parental, Fluo-8 calcium fluorescence; normalized to maximal ATP response, DMSO zero; 2,400 compounds, 50% hits; shares compounds with TAAR1 ag; activation, % at 3 µM;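 active = activation above the run cutoff, the mean activation over all tested wells plus 3 SD, cut at about 12% in these data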;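 also: 0% = DMSO wells and 100% = maximal ATP response on the peak over basal ratio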
TAAR1 desensitize = TAAR1 response desensitization, agonist counter-screen | shares compounds with TAAR1 ag | CHO RD-HGA16 hTAAR1, Fluo-8 calcium, beta-PEA response inhibition | inhibition, % at 3 µM | 2,400 compounds, 46% hits;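 active = inhibition above the run cutoff, the mean inhibition of all test compounds plus 3 SD, cut at about 49% in these data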;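 also: beta-PEA stimulus applied at its EC80; loss of beta-PEA calcium signal after compound pretreatment read as receptor desensitization; 0% = DMSO with beta-PEA at EC80 and 100% = DMSO alone without agonist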
Ga16 antag count = counter-screen for TAAR1 agonists: nonselective Ga16 antagonists; shares compounds with TAAR1 ag; CHO-Ga16 ATP-induced calcium, Fluo-8 fluorescence; inhibition, % at 3 µM; 2,400 compounds, 39% hits; AID 651952;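 active = inhibition above the plate's mean compound inhibition plus 3 SD, computed per plate, cut at about 22% in these data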;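 also: 0% = EC80 ATP with DMSO and 100% = DMSO wells without ATP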
* marks the source's active call; other numbers are inactive results; i = inactive; x = no result shown. Sampled rows, rich in hits. Any-hit rate of the full collection: about 2.6%.

SMILES	TAAR1 antagonist	Rce1 inhib	VLA-4 inh	Platelet DG rel	TAAR1 ag	TAAR1 ag conf	Ga16 nonsel ag	TAAR1 desensitize	Ga16 antag count
Cc1cccc(C(=O)NC(=S)NNC(=O)Cc2ccccc2)c1	64*	i	-5	-7	119*	121*	89*	74*	45*
CCC(=O)Nc1ccc(C(=O)Nc2ccc(Br)cc2F)cc1	83*	i	11	-5	75*	14	3	11	13
CN(c1ccc(NC(=O)CCc2c[nH]c3ccccc23)cc1)c1ccccn1	37	x	x	x	14	x	x	x	x
O=C(NC(CO)(CO)CO)c1coc(=O)c(Br)c1	-1	i	20	-5	13	x	x	x	x
Cc1cc(C)c2c(c1)/C(=N/NC(=O)c1cc(C)oc1C)CCC2	-9	i	23	-5	82*	20	2	19	5
CCOC(=O)[C@]12CCC=C1N(Cc1ccco1)C(=O)[C@H](CC(=O)NCc1ccccc1)C2	-6	x	x	x	0	x	x	x	x
CCOC(=O)c1cccc(NC(=O)CCS(=O)(=O)c2cccs2)c1	-9	i	21	-14	3	x	x	x	x
O=C(Nc1ccccc1)Nc1nnc([C@@H]2C[C@H](O)[C@@H](CO)O2)s1	-3	x	x	x	27	x	x	x	x
CN1/C(=C\C=C2/SC(=S)N(CC(=O)O)C2=O)C(C)(C)c2ccccc21	84*	x	-195	20	235*	114*	121*	66*	61*
CC1(c2cccc(Br)c2)NC(=O)N(CC(=O)N2CCc3ccccc32)C1=O (stereo not drawn)	7	x	-11	x	6	x	x	x	x
NC(=O)c1cccc(Nc2nc(C(N)C3CCCCC3)cs2)n1 (stereo not drawn)	-2	x	x	x	1	x	x	x	x
CC(C)Oc1ccc(C(=O)Nc2ccc(S(=O)(=O)N3CCN(C)CC3)cc2)cc1	-29	i	16	1	6	x	x	x	x
Cc1cc(=O)[nH]c(SCC(=O)Nc2cccc3ccccc23)c1C#N	x	i	-6	0	x	x	x	x	x
CN(CC(=O)Nc1ccccc1C(F)(F)F)Cc1c(O)ccc2ccccc12	-6	i	-4	3	66*	30	5	4	11
CCCCc1c(-c2ccccc2OC)ncn1Cc1ccc(OC)cc1	20	x	x	x	1	x	x	x	x
CC1(c2ccc(OC(F)F)cc2)NC(=O)N(/N=C/c2c(O)ccc3ccccc23)C1=O (stereo not drawn)	54*	i	-12	2	64*	68*	48*	73*	59*
O=C(CCCOc1ccc(Cl)cc1)NCCc1ccccc1	15	i	-83	3	9	x	x	x	x
BrC(=C\c1ccccc1)/C=N/n1cnnc1	18	i	x	7	98*	38*	37*	18	19
Cc1cccc(CSC(=N)N)c1	40	i	12	-8	67*	93*	5	68*	6
Nc1sc2c(c1C(=O)NCCc1ccccc1)CCC2	29	i	-8	9	54*	81*	3	61*	7
Cc1cc(N2CCNC[C@@H]2C)ccc1N1CCN(Cc2ccccc2)[C@H](C)C1	-8	x	x	x	10	x	x	x	x
CS(=O)(=O)c1ccc(C(=O)Nc2cc(S(C)(=O)=O)ccc2Cl)cc1	4	i	0	0	5	x	x	x	x
COc1cccc(Nc2nc(C(C)N)cs2)n1 (stereo not drawn)	77*	x	x	x	85*	94*	1	79*	6
Cc1ccc(COc2ccc(-c3nnco3)cc2)cc1	-10	i	8	5	-1	x	x	x	x
CC(C)[C@H](NC(=O)c1ccc(Cl)c(Cl)c1)C(=O)N1CCC[C@H]1C(=O)NCCc1ccccc1Cl	80*	x	x	x	53*	82*	0	98*	2
SMILES	TAAR1 antagonist	Rce1 inhib	VLA-4 inh	Platelet DG rel	TAAR1 ag	TAAR1 ag conf	Ga16 nonsel ag	TAAR1 desensitize	Ga16 antag count
COc1cc(/C=C2\SC(=S)N(CC(=O)Nc3ccccn3)C2=O)cc(OC)c1OC	4	i	-8	-10	87*	114*	67*	64*	30*
O=C(COc1ccc(F)cc1Br)N1CCc2ccccc21	83*	i	0	4	76*	1	3	-7	1
O=C1/C(=C\c2cc([N+](=O)[O-])ccc2O)SC(=S)N1Cc1ccc(Cl)cc1	87*	i	i	10	84*	113*	121*	102*	97*
O=C(COC(=O)c1cc2ccccc2cc1O)NCc1ccccc1	83*	x	-4	x	87*	2	29*	6	22*
NCc1c(O)ccc2ccccc12	x	i	-5	-1	x	x	2	x	7
COc1cc(C(=O)NNC(=S)NC(=O)c2ccccc2C)cc(OC)c1OC	-4	i	-6	-3	63*	33	44*	6	11
Nc1c(C(=O)CSc2nc(-c3ccccc3)cs2)c(=O)[nH]c(=O)n1C1CC1	16	x	18	x	10	x	x	x	x
COCCCn1c(O)c(/C=C2\N=C(C#N)C(=Nc3ccc(C)cc3)O2)sc1=S	74*	i	i	1	52*	20	15*	10	25*
COc1cccc(-c2c(C(=O)N/N=C(\C)c3ccc(Cl)s3)nnn2-c2nonc2N)c1	59*	i	6	-2	89*	82*	52*	64*	39*
Cc1cc(C)cc(N(CC(=O)NCc2ccco2)S(=O)(=O)c2ccccc2)c1	-5	i	4	11	1	x	x	x	x
OCC1COC(c2ccccc2)=N1 (stereo not drawn)	-14	x	x	x	39*	6	2	10	12
CCN(CC(=O)Nc1c(F)cccc1F)C(=O)CNC(=O)COc1ccccc1	-10	x	10	-3	2	x	x	x	x
Cc1cc(=O)[nH]c(SCC(=O)N2CCc3ccccc3C2)n1	56*	i	-4	-1	77*	77*	5	20	12
Cc1ccc(OCC(=O)Nc2ccc3c(c2)nc(CCN2CCOCC2)n3C)cc1	7	i	2	4	12	x	x	x	x
Cc1ccccc1CS(=O)(=O)Cc1ccc(C(=O)NCCc2ccccc2)o1	41	i	9	-9	72*	48*	8	34	22*
CCC(c1nnnn1Cc1ccco1)N(CCc1ccccc1)Cc1cc2cc(C)ccc2[nH]c1=O (stereo not drawn)	x	i	-10	-3	x	x	3	x	6
